# High-throughput results from PubChem BioAssay.
# The list is not random: actives were taken first. Their share in the collection is about 4%.
# MPTP block: inhibitors of mitochondrial permeability transition pore. isolated mouse mitochondria, Ca2+ swelling absorbance, 30 min. inhibition, % at 10 µM. hit rate 1.4% among 360,000;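 active = inhibition of 50% or more, scaled per plate between neutral and stimulator controls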;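 note: 0% = DMSO wells given calcium and 100% = 1 mM EGTA wells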
# GPR7 antag: human neuropeptides B/W receptor 1 antagonism; AID 1861; inhibition, % at 4.4 µM; P48145; hit rate 1.1% among 290,000; GPR7-expressing cells, fluorescence antagonist assay; in the data active = inhibition above about 16%, passing the limit was not always enough;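 note: cells stimulated with the agonist NPW; 0% = agonist with vehicle and 100% = vehicle without agonist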
# DAGLB inh: blocks human DAGLB lipase activity. HEK293T DAGLB membrane lysate, EnzChek fluorogenic substrate. inhibition, % at 5.17 µM. hit rate 0.059% among 340,000; in the data active = inhibition above about 34%;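 note: 0% = enzyme with vehicle and 100% = wells lacking enzyme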
# TAAR1 antagonist: human TAAR1 antagonism; Q96RJ0; CHO RD-HGA16 TAAR1, Fluo-8 calcium fluorescence, antagonist; inhibition, % at 3 µM; hit rate 1.5% among 360,000; AID 624466;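 active = inhibition above a per-plate cutoff, the mean inhibition of test compounds on that plate plus 3 SD, cut at about 49% in these data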;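 note: 0% = DMSO plus EC80 beta-PEA response and 100% = DMSO alone without agonist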
# Target sequence (Q96RJ0 whole entry, looked up): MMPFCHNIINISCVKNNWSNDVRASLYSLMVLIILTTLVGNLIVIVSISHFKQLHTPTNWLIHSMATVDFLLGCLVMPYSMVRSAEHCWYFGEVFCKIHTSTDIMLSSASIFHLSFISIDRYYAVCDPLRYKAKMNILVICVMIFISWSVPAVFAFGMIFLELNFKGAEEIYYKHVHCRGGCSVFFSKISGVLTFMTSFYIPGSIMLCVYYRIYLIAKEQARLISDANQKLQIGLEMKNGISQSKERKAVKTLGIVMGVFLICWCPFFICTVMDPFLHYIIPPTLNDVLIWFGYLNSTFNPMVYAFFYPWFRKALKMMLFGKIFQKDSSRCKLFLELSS
#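 Material: CHO RD-HGA16 cells bearing hTAAR1; compound dosing: one-point dosing, 3 µM nominal final; schedule: dye loading 75 min at 37 °C, then 30 min room temperature; measured by: calcium fluorescence with Fluo-8; control set: vehicle and agonist controls; replication: n of 1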
# TAAR1 agonist: human TAAR1 agonism; CHO RD-HGA16 TAAR1, Fluo-8 calcium fluorescence; vehicle wells 0%, saturating PEA agonist 100%; activation, % at 3 µM; hit rate 0.99% among 360,000; AID 624467;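 active = activation above the mean activation of all test compounds in the run plus 3 SD, cut at about 38% in these data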
#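 test system = CHO RD-HGA16 cells carrying human TAAR1 plus Gα16 | schedule = 17-24 h seeding, 75 min 37 °C dye, 30 min RT | compound dosing = 3 µM single concentration | control set = DMSO and PEA EC100 | replicates = n 1 | signal = Fluo-8 fluorescence, 5 s baseline then 140 s kinetic read | measure = percent activation vs PEA EC100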
# Rh123 counter: mitochondrial membrane potential, counter-screen | inhibition, % at 10 µM | shares compounds with MPTP block | isolated mitochondria, Rhodamine 123 fluorescence | hit rate 78% among 5,000; in the data active = inhibition above about 22%;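 note: 0% = DMSO vehicle and 100% = positive control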
# MPTP swell DR: dose response confirmation of mitochondrial permeability transition pore inhibitors; isolated mitochondria swelling, absorbance; shares compounds with MPTP block; hit rate 58% among 780; IC50, µM; in the data active = IC50 below about 20 µM
# MPTP counter DR: MPTP inhibitor counter-screen activity, dose response. shares compounds with MPTP block. isolated mitochondria counterscreen, fluorescence read-out. IC50, µM. hit rate 49% among 780; in the data active = IC50 below about 80 µM
# Active calls of the source: *; i = inactive; nt = no result shown.
SMILES,MPTP block,GPR7 antag,DAGLB inh,TAAR1 antagonist,TAAR1 agonist,Rh123 counter,others
COc1ccc(N=C(C)C2C(=O)c3ccccc3C2=O)cc1,0,nt,nt,nt,nt,nt,
CC1=C(C(=O)N2CCCCCC2)CC(CC(=O)NCCCCc2ccccc2)C(=O)N1CCC1=CCCCC1 (stereo unspecified),-2,nt,nt,14,0,nt,
S=C(Nc1ccccc1Cl)Nc1ccc(Cl)cc1Cl,14,5,-3,4,5,nt,
COc1ccc(NC(=O)Nc2sc(=S)n(C)c2C)cc1,6,-4,1,19,4,nt,
COC(=O)C[C@H]1CC[C@H](NC(=O)Nc2ccccc2F)[C@@H](CO)O1,0,nt,nt,-3,3,nt,
CCOC(=O)[C@]12CCC=C1N(Cc1ccc3c(c1)OCO3)C(=O)[C@H](CC(=O)NCCC(C)C)C2,1,nt,nt,-22,3,nt,
CCOC(=O)C1=C(C(=O)OCC)C2N(Cc3ccc(C#N)cc3)c3ccccc3[C@@]23C[C@@H](C(=O)OC)N(S(=O)(=O)c2ccc(C)cc2)C3=N1 (stereo partly specified),nt,nt,nt,-30,1,nt,
CC(C)NS(=O)(=O)c1ccc(Oc2ncc(C(F)(F)F)cc2Cl)cc1,1,-15,-4,-24,28,nt,
O=C1c2ccc(Br)cc2C(=O)N1c1ccc(Cc2ccncc2)cc1,102*,2,-1,23,5,92*,
O=C(NC(Cc1ccccc1)c1nc2ccccc2[nH]1)c1cccc([N+](=O)[O-])c1 (stereo unspecified),65*,-1,2,10,2,65*,
COC(=O)C1=C(C)N(C)C(=NCc2ccc3c(c2)OCO3)NC1c1ccccc1 (stereo unspecified),nt,nt,nt,-7,1,nt,
O=C(Nc1cc(C(F)(F)F)cc(C(F)(F)F)c1)Nc1cnn(-c2ccc([N+](=O)[O-])cc2)c1C(F)(F)F,88*,-6,0,-10,1,63*,
COc1cc(CNc2ncnc3c2[nH]c2ccc(C)cc23)cc(OC)c1,86*,-9,-32,8,3,83*,
CC(C)(C)c1ccc(C2CC2C(=O)N/N=C\c2ccc[nH]2)cc1 (stereo unspecified),105*,-17,0,24,5,98*,
O=C(NCC1CCCO1)Nc1ccc(Cl)cc1 (stereo unspecified),2,3,0,-11,3,nt,
COc1ccc(NC(=O)Nc2ccc(F)cc2)cn1,0,-9,-3,12,19,nt,
O=C(Nc1ccc(Cl)cc1)Nc1nnc(Cc2ccc([N+](=O)[O-])cc2)s1,83*,-1,1,-20,23,63*,
O=C(CSCc1ccc(Cl)cc1)Nc1cc([N+](=O)[O-])ccc1O,99*,3,8,30,11,88*,
CCC(CC)C(=O)Nc1ccc(Sc2ccc([N+](=O)[O-])cc2)cc1,95*,-12,-6,44,24,77*,
O=C(NCc1ccccc1)[C@@H]1CCCN1C(=O)[C@H]1CCCN1C(=O)c1cccc(F)c1,nt,nt,nt,1,0,nt,
O=C1Nc2ccccc2C12NCCc1c2[nH]c2ccccc12 (stereo unspecified),-2,0,3,-1,10,nt,
CCN(C(=O)CN1C(=O)S/C(=C\c2ccc(F)cc2)C1=O)C1CCS(=O)(=O)C1 (stereo unspecified),-1,6,9,-5,0,nt,
O=C(NCCN1CCC(n2c(=O)[nH]c3ccccc32)CC1)c1ccccc1Cl,0,nt,nt,12,5,nt,
COc1ccc(COc2ccccc2C(=O)NCc2ccccc2)cc1F,96*,19,-7,71*,10,88*,
CCCN1CCCCC(NC(=O)OC(C)(C)C)C1=O (stereo unspecified),nt,nt,nt,1,2,nt,
COc1ccc(C(=O)O)cc1S(=O)(=O)Nc1ccc(N2CCCCC2)cc1,-2,nt,2,10,2,nt,
CN1CCN(C2=Cc3ccccc3Sc3cc(F)c(F)cc32)CC1,93*,0,1,-5,37,-12,
Oc1cccc(C(O)CNCc2ccc(-c3ccccc3)cc2)c1 (stereo unspecified),92*,10,-4,21,25,-14,MPTP swell DR=4.2*;MPTP counter DR=51*
CC1(C(=O)Nc2ccc3c(c2)OCCO3)CCN1C(=O)C1(c2ccc(Cl)cc2)CC1 (stereo unspecified),-2,nt,nt,8,0,nt,
O=[N+]([O-])c1ccc(O)c(-c2nc(-c3ccccc3)c(-c3cccs3)[nH]2)c1,91*,-9,2,3,9,86*,
